ChEMBL document CHEMBL3393048, “Discovery of potent cytotoxic ortho-aryl chalcones as new scaffold targeting tubulin and mitosis with affinity-based fluorescence” (J Med Chem, 2014)
Active and inactive are the calls of the source. No cut-off for these calls is given here.

Experiments:
A549 [1] = experiment: Induction of apoptosis in human A549 cells assessed as viable cells at 0.25 uM after 48 hrs by Annexin V-FITC/propidium iodide staining-based flow cytometry (reference value: 99.37%); format: functional; settings: A549, 48 h, read-out: Activity
A549 [2] = experiment: Cell cycle arrest in human A549 cells assessed as accumulation at G2/M phase at 31.25 nM after 24 hrs by Hoechst 33342 staining-based ArrayScanVTI analysis; format: functional
A549 [3] = experiment: Induction of apoptosis in human A549 cells assessed as necrotic cells at 0.25 uM after 48 hrs by Annexin V-FITC/propidium iodide staining-based flow cytometry (reference value: 0.06%); format: functional
A549 [4] = experiment: Induction of apoptosis in human A549 cells assessed as late apoptotic cells at 0.25 uM after 48 hrs by Annexin V-FITC/propidium iodide staining-based flow cytometry (reference value: 0.10%); format: functional
A549 [5] = experiment: Induction of apoptosis in human A549 cells assessed as early apoptotic cells at 0.25 uM after 48 hrs by Annexin V-FITC/propidium iodide staining-based flow cytometry (reference value: 0.47%); format: functional
A549 [6] = experiment: Antiproliferative activity against human A549 cells after 48 hrs by SRB method; format: functional, cell-based; settings: A549, 48 h
Procedure, shortened: (§1)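 SRB assay. Cells in DMEM high glucose with 10% FBS were seeded at 5000/well and grown 24 h; a day-0 plate was fixed at that point. Compounds were added in triplicate for 48 h. Cells were fixed with TCA at 4 °C for 1 h, stained with 0.4% SRB, and the dye was solubilized in 10 mM Tris pH 10.4. OD was read at 515 nm with day-0 OD subtracted. IC50 came from nonlinear regression of dose–response curves from at least two independent experiments.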

MCF7 [7] = experiment: Antiproliferative activity against doxorubicin-resistant human MCF7 cells after 48 hrs by SRB method; format: functional, cell-based; settings: MCF7, 48 h
Procedure, shortened: (§2)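 SRB assay. Cells in DMEM high glucose with 10% FBS were seeded at 5000/well and grown 24 h; a day-0 plate was fixed at that point. Compounds were added in triplicate for 48 h. IC50 came from nonlinear regression of dose–response curves from at least two independent experiments.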

MCF7 [8] = experiment: Drug resistance index, ratio of IC50 for doxorubicin-resistant human MCF7 cells to IC50 for human MCF7 cells; format: functional
Procedure, shortened: (§3)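 Drug resistance index = IC50 in the resistant line / IC50 in its parental line. […] Pairs: A549/CDDP vs A549, MCF-7/DOX vs MCF-7, A2780/TAX vs A2780, HCT-8/VCT vs HCT-8.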

[9] = Antiproliferative activity against vincristine-resistant human HCT8 cells after 48 hrs by SRB method; format: functional, cell-based; settings: HCT-8, 48 h; procedure, shortened: as §1
Tubulin (Homo sapiens) [10] = biological target: T1, Tubulin (Homo sapiens) (UniProt P68371+Q9H4B7+P0DPH7+P68366+Q13509+Q71U36+P04350+Q3ZCM7+P07437+P68363+Q9BQE3+Q6PEY2+Q13885+Q9BVA1+Q9BUF5); experiment: Displacement of (E)-3-(4-(Dimethylamino)phenyl)-1-(4'-fluoro[1,1'-biphenyl]-2-yl)prop-2-en-1-one from tubulin (unknown origin) by fluorescence assay; format: protein-complex assay
Procedure, shortened: (§4)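 Competition assay. Tubulin (4 μM) and probe (8 μM) in general tubulin buffer at 37 °C were incubated until fluorescence plateaued (about 30 min; excitation 430, emission 510 nm). Competitors were then added at 0–80 μM and kinetics recorded at 37 °C. The stable F/F0 ratio was plotted against competitor concentration and fitted.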

A2780 [11] = experiment: Antiproliferative activity against taxol-resistant human A2780 cells after 48 hrs by SRB method; format: functional, cell-based; settings: A2780, 48 h; procedure, shortened: as §2
A549 [12] = experiment: Antiproliferative activity against cis-platinum-resistant human A549 cells after 48 hrs by SRB method; format: functional, cell-based; settings: A549, 48 h; procedure, shortened: as §1
A549 [13] = experiment: Drug resistance index, ratio of IC50 for cis-platinum-resistant human A549 cells to IC50 for human A549 cells; format: functional; procedure, shortened: as §3
Tubulin (Homo sapiens) [14] = biological target: T1, Tubulin (Homo sapiens); experiment: Displacement of (E)-3-(4-(Dimethylamino)phenyl)-1-(4'-fluoro[1,1'-biphenyl]-2-yl)prop-2-en-1-one from tubulin (unknown origin) at 2 uM by fluorescence assay; format: protein-complex assay; procedure, shortened: as §4
Mus musculus = experiment: Toxicity in BALB/c nude mouse xenografted with human A549 cells assessed as body weight at 2 mg/kg, ip administered every other day for 2 weeks; format: organism-based; parameters: dose 2 mg/kg, route intraperitoneal; settings: in vivo, 336 h
Procedure, shortened: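 Female BALB/c nude mice, 5 weeks old, given 1 × 10⁷ A549 cells subcutaneously in the right flank. At about 100 mm³ tumor volume, randomized into groups of eight. Dosed ip at 2 mg/kg every other day for 2 weeks. Controls received normal saline with 0.5% DMSO and 5% Kolliphor HS 15. Body weight monitored throughout.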

[15] = Antiproliferative activity against human CNE2 cells after 48 hrs by SRB method; format: functional, cell-based; settings: CNE-2, 48 h; procedure, shortened: as §2
[16] = Antiproliferative activity against human HCT8 cells after 48 hrs by SRB method; format: functional, cell-based; settings: HCT-8, 48 h; procedure, shortened: as §2
A549 [17] = experiment: Antitumor activity against human A549 cells xenografted in BALB/c nude mouse assessed as reduction in tumor weight at 2 mg/kg, ip administered every other day for 2 weeks (reference value: 1.446 gm); format: functional; settings: route intraperitoneal
A549 [18] = experiment: Antitumor activity against human A549 cells xenografted in BALB/c nude mouse assessed as reduction in tumor volume at 2 mg/kg, ip administered every other day for 2 weeks (reference value: 1806.9 mm'3); format: functional; settings: route intraperitoneal
Tubulin (Homo sapiens) [19] = biological target: T1, Tubulin (Homo sapiens); experiment: Binding affinity to tubulin (unknown origin) after 30 mins by fluorescence assay; format: protein-complex assay
Procedure, shortened: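 Intrinsic fluorescence on tubulin binding. Compounds were mixed with tubulin (4 μM or 8 μM) in general tubulin buffer and incubated 30 min. Readings were excitation 430/emission 510 nm or excitation 365/emission 465 nm, with kinetic reads from mixing. ΔF = stable emission minus tubulin-only fluorescence. Optimal wavelengths were set by wavelength scanning.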

HepG2 = experiment: Antiproliferative activity against human HepG2 cells after 48 hrs by SRB method; format: functional, cell-based; settings: HepG2, 48 h; procedure, shortened: as §2
Tubulin (Homo sapiens) [20] = biological target: T1, Tubulin (Homo sapiens); experiment: Binding affinity to tubulin (unknown origin) by fluorescence assay in presence of DTNB; format: protein-complex assay
A549 [21] = experiment: Cell cycle arrest in human A549 cells assessed as accumulation at G2/M phase at 7.81 to 250 nM after 24 hrs by Hoechst 33342 staining-based ArrayScanVTI analysis; format: functional
Procedure, shortened: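 A549 cells were seeded at 5000/well, cultured overnight, then treated 24 h over a 7.81–250 concentration series. Cells were fixed in prewarmed paraformaldehyde 10 min, permeabilized with Triton X-100, and nuclei stained with Hoechst 33342. Imaging was by ArrayScan VTI high-content analysis. Phase percentage = cells within a gated fluorescence intensity / total cells counted.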

A549 [22] = experiment: Antimitotic activity in human A549 cells assessed as disorganized mitosis at 31 nM incubated for 24 hrs followed by cold treatment for 1 hr measured after 15 mins warm up by DAPI staining-based immunofluorescence microscopy; format: functional, cell-based
Procedure, shortened: (§5)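 A549 cells, 6 × 10⁴ per confocal dish, grown 24 h, then exposed 24 h (vehicle 0.5% DMSO, 37 °C). Dishes were held on ice 1 h to depolymerize microtubules, then rewarmed at 37 °C for 0, 5, 10 or 15 min. Cells were fixed in prewarmed paraformaldehyde 15 min and permeabilized with Triton X-100. […] Imaged by confocal microscopy.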

A549 [23] = experiment: Antimitotic activity in human A549 cells assessed as multinucleation at 31 nM incubated for 24 hrs followed by cold treatment for 1 hr measured after 15 mins warm up by DAPI staining-based immunofluorescence microscopy; format: functional, cell-based; procedure, shortened: as §5
A549 [24] = experiment: Antimitotic activity in human A549 cells assessed as multipolarization of spindle at 31 nM incubated for 24 hrs followed by cold treatment for 1 hr measured after 15 mins warm up by DAPI staining-based immunofluorescence microscopy; format: functional, cell-based; procedure, shortened: as §5
A549 [25] = experiment: Antimitotic activity in human A549 cells assessed as inhibition of microtubule reassembly in mitotic cells at 31 nM incubated for 24 hrs followed by cold treatment for 1 hr measured after 15 mins warm up by DAPI staining-based immunofluorescence microscopy; format: functional, cell-based; procedure, shortened: as §5
Tubulin = experiment: Inhibition of tubulin polymerization (unknown origin) by DAPI staining-based fluorescence microscopy; format: protein-complex assay, Homo sapiens
Procedure, shortened: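 Purified tubulin (99% pure; 20 μM as supplied) mixed with compound in general tubulin buffer (80 mM PIPES pH 6.9, 2.0 mM MgCl₂, 0.5 mM EGTA) with 1 mM GTP, 20% glycerol and DAPI reporter. Polymerization tracked kinetically at 37 °C as fluorescence rise (ex 360, em 450 nm). Duplicate wells per concentration. IC50 from at least two independent experiments.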

A549 [26] = experiment: Induction of microtubule disruption in human A549 cells assessed as multipolarization of spindle at 31 nM after 24 hrs by DAPI staining-based immunofluorescence microscopy; format: cell-based
SW480 = experiment: Antiproliferative activity against human SW480 cells after 48 hrs by SRB method; format: functional, cell-based; settings: SW480, 48 h; procedure, shortened: as §2
A2780 [27] = experiment: Antiproliferative activity against human A2780 cells after 48 hrs by SRB method; format: functional, cell-based; settings: A2780, 48 h; procedure, shortened: as §2
[28] = Drug resistance index, ratio of IC50 for vincristine-resistant human HCT8 cells to IC50 for human HCT8 cells; format: functional, HCT-8; procedure, shortened: as §3
A549 [29] = experiment: Antimitotic activity in human A549 cells assessed as inhibition of microtubule reassembly in interphase cells at 31 nM incubated for 24 hrs followed by cold treatment for 1 hr measured after 15 mins warm up by DAPI staining-based immunofluorescence microscopy; format: functional, cell-based; procedure, shortened: as §5
A2780 [30] = experiment: Drug resistance index, ratio of IC50 for taxol-resistant human A2780 cells to IC50 for human A2780 cells; format: functional; procedure, shortened: as §3
MCF7 [31] = experiment: Antiproliferative activity against human MCF7 cells after 48 hrs by SRB method; format: functional, cell-based; settings: MCF7, 48 h; procedure, shortened: as §2
A549 [32] = experiment: Induction of microtubule disruption in human A549 cells assessed as massive and dotted microtubule disorder formation at 31 nM after 24 hrs by DAPI staining-based immunofluorescence microscopy; format: cell-based
A549 [33] = experiment: Induction of microtubule disruption in human A549 cells assessed as multinucleation at 31 nM after 24 hrs by DAPI staining-based immunofluorescence microscopy; format: cell-based

Question: With `COc1cc2c(c(OC)c1OC)-c1ccc(OC)c(=O)cc1[C@@H](NC(C)=O)CC2` [COLCHICINE] as the molecule, how does the viability at 0.25 µM (A549 [1]) read?
Answer: 19.2%

Question: And the Activity (A549 [2])?
Answer: Active

Question: What about the Activity (A549 [3]) of the same molecule?
Answer: 6.93%

Question: What about the Activity (A549 [4]) of the same molecule?
Answer: 37.72%

Question: What about the Activity (A549 [5]) of the same molecule?
Answer: 36.19%

Question: And the IC50 (A549 [6])?
Answer: 50 nM

Question: For `CC[C@]1(O)C[C@H]2CN(CCc3c([nH]c4ccccc34)[C@@](C(=O)OC)(c3cc4c(cc3OC)N(C=O)[C@H]3[C@@](O)(C(=O)OC)[C@H](OC(C)=O)[C@]5(CC)C=CCN6CC[C@]43[C@@H]65)C2)C1` [VINCRISTINE], which IC50 (MCF7 [7]) is on record?
Answer: 4300 nM

Question: What about the “Ratio IC50” value (MCF7 [8]) of the same molecule?
Answer: 1063

Question: And the IC50 [9]?
Answer: 1900 nM

Question: And the Activity (Tubulin (Homo sapiens) [10])?
Answer: inactive

Question: What about the IC50 (A2780 [11]) of the same molecule?
Answer: 930 nM

Question: What about the IC50 (A549 [12]) of the same molecule?
Answer: 56 nM

Question: And the “Ratio IC50” value (A549 [13])?
Answer: 4.7

Question: Which results are given for `COc1ccc(/C=C/C(=O)c2ccccc2-c2cccc(F)c2)cc1O`?
Answer: Activity (Tubulin (Homo sapiens) [14]): Active; Activity (Mus musculus): Non-toxic; IC50 [15]: 17 nM; IC50 [16]: 16 nM; Activity (A549 [17]): 0.641 g; IC50 (MCF7 [7]): 2 nM; Activity (A549 [18]): 965.6 mm3; Activity (Tubulin (Homo sapiens) [19]): Dose-dependent effect; Ratio IC50 (MCF7 [8]): 0.03; IC50 [9]: 57 nM; IC50 (HepG2): 8 nM; Activity (Tubulin (Homo sapiens) [20]): inactive; Activity (A549 [21]): Active; Activity (A549 [2]): Active; Activity (A549 [22]): Active; Activity (A549 [23]): Active; IC50 (A2780 [11]): 230 nM; Activity (A549 [24]): Active; inhibition (A549 [25]): Active; IC50 (Tubulin): 490 nM; IC50 (A549 [6]): 11 nM; IC50 (A549 [12]): 180 nM; Activity (A549 [26]): Active; IC50 (SW480): 10 nM; IC50 (A2780 [27]): 13 nM; Ratio IC50 [28]: 3.6; inhibition (A549 [29]): Active; Ratio IC50 (A2780 [30]): 18; Ratio IC50 (A549 [13]): 16; IC50 (MCF7 [31]): 65 nM; Activity (A549 [32]): Active; Activity (A549 [33]): Active
